{
  "source": "ChEMBL document CHEMBL2321806",
  "about": "(J Med Chem, 2013)",
  "key": {"Insulin-degrading enzyme [1]": {"target": "T1, Insulin-degrading enzyme (Homo sapiens, UniProt P14735)", "T1 sequence (P14735 whole entry)": "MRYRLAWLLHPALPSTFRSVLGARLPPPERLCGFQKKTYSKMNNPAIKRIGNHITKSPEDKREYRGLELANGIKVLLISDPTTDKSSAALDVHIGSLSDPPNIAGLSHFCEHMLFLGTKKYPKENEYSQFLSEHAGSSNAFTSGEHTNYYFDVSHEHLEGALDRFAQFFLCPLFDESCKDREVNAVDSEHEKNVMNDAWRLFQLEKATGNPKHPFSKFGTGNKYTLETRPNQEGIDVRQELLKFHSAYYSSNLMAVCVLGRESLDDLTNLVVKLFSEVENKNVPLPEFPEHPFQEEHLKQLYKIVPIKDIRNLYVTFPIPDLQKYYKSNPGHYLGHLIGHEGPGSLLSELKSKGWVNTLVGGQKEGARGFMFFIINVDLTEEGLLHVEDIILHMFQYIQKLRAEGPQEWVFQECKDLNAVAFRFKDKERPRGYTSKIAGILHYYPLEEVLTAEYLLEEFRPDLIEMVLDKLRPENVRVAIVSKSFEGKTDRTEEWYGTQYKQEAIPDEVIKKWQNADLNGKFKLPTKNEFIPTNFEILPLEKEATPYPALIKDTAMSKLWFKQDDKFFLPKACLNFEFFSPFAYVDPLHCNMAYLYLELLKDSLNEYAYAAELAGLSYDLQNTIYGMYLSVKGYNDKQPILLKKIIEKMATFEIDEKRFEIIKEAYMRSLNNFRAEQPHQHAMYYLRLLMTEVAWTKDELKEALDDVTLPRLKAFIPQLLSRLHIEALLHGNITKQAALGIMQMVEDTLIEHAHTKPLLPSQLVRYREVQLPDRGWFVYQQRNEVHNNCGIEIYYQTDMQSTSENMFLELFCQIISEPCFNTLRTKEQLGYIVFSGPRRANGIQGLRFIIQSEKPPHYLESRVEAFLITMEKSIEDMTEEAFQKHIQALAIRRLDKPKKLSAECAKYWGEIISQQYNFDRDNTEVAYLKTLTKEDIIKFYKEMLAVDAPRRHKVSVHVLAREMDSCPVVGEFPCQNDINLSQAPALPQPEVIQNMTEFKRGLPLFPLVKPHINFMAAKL", "experiment": "Inhibition of human recombinant IDE-mediated FRET1 degradation", "conditions": "read-out: Ki(app)"}, "Insulin-degrading enzyme [2]": {"target": "T1, Insulin-degrading enzyme", "experiment": "Selectivity ratio of apparent Ki for human recombinant IDE-mediated insulin degradation to apparent Ki for human recombinant IDE-mediated FRET1 degradation"}, "Insulin-degrading enzyme [3]": {"target": "T1, Insulin-degrading enzyme", "experiment": "Inhibition of human recombinant IDE-mediated insulin degradation", "conditions": "read-out: Ki(app)", "outline": "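Insulin (2 nM) breakdown by recombinant human IDE in 50 mM HEPES pH 7.4, 100 mM NaCl, 10 mM MgCl₂, 0.05% BSA at 22 °C.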"}, "Matrilysin": {"target": "T2, Matrilysin (Homo sapiens, UniProt P09237)", "T2 sequence (P09237 whole entry)": "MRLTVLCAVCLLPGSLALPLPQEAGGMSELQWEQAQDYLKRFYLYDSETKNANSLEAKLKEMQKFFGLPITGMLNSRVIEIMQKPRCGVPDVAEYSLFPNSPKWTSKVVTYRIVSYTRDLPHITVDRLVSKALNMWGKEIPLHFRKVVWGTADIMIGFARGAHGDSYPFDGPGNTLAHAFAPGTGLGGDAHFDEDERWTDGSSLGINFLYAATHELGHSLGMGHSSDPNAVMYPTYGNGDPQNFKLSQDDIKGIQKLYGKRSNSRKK", "experiment": "(§1) Inhibition of MMP7 (unknown origin)-mediated omniMMP degradation", "outline": "(§2)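 Each protease (NEP, ECE1, ACE, MMP-2, MMP-7) was tested against the shared fluorogenic peptide substrate OmniMMP, with inhibitor concentrations up to 10 μM. IC50 values were taken from the dose-response data.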"}, "Insulin-degrading enzyme [4]": {"target": "T1, Insulin-degrading enzyme", "experiment": "Inhibition of human recombinant IDE-mediated fluorescein-Abeta-(1-40)-Lys-biotin degradation", "conditions": "read-out: Ki(app)", "outline": "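Aβ (200 nM) degradation by recombinant human IDE at 22 °C in HEPES pH 7.4 buffer with 100 mM NaCl, 10 mM MgCl₂, 0.05% BSA.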"}, "[5]": {"target": "T3, Matrilysin (Homo sapiens) (UniProt P09237)", "T3 sequence (whole entry)": "T2 sequence (P09237 whole entry)", "experiment": "as §1", "outline": "as §2"}, "[6]": {"target": "Neprilysin (Homo sapiens) (UniProt P08473)", "sequence (P08473 whole entry)": "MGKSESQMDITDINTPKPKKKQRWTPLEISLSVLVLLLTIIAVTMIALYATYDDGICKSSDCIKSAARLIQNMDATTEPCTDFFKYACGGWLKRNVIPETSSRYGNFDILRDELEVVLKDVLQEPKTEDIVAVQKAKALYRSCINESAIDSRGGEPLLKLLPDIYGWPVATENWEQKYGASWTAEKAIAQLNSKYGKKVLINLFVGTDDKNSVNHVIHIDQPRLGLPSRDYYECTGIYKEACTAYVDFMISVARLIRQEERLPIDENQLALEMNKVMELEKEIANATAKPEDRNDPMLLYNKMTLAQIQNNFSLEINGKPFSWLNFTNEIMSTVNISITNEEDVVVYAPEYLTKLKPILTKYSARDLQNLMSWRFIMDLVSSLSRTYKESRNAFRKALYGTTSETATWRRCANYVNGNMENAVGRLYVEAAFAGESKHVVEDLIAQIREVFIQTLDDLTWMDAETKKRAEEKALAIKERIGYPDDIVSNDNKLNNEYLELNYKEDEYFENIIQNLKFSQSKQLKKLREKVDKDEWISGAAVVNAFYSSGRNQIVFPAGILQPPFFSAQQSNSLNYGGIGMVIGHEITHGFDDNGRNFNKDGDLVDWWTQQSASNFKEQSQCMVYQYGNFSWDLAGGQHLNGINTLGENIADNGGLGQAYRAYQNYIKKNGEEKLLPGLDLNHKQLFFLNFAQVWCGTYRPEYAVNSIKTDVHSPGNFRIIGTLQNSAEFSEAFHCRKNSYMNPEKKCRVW", "experiment": "Inhibition of NEP (unknown origin)-mediated omniMMP degradation up to 10 uM", "outline": "as §2"}, "[7]": {"target": "72 kDa type IV collagenase (Homo sapiens) (UniProt P08253)", "sequence (P08253 110-660 limits assumed)": "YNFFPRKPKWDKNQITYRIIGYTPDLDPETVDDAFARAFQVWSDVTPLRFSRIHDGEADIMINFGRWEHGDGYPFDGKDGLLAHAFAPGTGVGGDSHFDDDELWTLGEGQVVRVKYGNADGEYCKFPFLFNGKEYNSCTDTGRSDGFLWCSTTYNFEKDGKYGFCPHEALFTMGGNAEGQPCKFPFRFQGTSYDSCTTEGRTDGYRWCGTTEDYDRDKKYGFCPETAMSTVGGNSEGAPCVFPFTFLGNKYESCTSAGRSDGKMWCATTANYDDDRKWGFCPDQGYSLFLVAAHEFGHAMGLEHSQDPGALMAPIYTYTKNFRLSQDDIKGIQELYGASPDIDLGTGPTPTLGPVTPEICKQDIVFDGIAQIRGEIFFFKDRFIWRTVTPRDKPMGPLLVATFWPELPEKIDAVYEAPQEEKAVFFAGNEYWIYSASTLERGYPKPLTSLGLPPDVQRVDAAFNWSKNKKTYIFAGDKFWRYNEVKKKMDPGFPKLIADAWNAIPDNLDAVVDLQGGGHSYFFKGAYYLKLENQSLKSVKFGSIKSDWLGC", "experiment": "Inhibition of MMP2 (unknown origin)-mediated omniMMP degradation up to 10 uM", "outline": "as §2"}, "[8]": {"target": "T3, Matrilysin (Homo sapiens)", "experiment": "Inhibition of MMP7 (unknown origin)-mediated omniMMP degradation up to 10 uM", "outline": "as §2"}, "[9]": {"target": "Angiotensin-converting enzyme (Homo sapiens) (UniProt P12821)", "sequence (P12821 whole entry)": "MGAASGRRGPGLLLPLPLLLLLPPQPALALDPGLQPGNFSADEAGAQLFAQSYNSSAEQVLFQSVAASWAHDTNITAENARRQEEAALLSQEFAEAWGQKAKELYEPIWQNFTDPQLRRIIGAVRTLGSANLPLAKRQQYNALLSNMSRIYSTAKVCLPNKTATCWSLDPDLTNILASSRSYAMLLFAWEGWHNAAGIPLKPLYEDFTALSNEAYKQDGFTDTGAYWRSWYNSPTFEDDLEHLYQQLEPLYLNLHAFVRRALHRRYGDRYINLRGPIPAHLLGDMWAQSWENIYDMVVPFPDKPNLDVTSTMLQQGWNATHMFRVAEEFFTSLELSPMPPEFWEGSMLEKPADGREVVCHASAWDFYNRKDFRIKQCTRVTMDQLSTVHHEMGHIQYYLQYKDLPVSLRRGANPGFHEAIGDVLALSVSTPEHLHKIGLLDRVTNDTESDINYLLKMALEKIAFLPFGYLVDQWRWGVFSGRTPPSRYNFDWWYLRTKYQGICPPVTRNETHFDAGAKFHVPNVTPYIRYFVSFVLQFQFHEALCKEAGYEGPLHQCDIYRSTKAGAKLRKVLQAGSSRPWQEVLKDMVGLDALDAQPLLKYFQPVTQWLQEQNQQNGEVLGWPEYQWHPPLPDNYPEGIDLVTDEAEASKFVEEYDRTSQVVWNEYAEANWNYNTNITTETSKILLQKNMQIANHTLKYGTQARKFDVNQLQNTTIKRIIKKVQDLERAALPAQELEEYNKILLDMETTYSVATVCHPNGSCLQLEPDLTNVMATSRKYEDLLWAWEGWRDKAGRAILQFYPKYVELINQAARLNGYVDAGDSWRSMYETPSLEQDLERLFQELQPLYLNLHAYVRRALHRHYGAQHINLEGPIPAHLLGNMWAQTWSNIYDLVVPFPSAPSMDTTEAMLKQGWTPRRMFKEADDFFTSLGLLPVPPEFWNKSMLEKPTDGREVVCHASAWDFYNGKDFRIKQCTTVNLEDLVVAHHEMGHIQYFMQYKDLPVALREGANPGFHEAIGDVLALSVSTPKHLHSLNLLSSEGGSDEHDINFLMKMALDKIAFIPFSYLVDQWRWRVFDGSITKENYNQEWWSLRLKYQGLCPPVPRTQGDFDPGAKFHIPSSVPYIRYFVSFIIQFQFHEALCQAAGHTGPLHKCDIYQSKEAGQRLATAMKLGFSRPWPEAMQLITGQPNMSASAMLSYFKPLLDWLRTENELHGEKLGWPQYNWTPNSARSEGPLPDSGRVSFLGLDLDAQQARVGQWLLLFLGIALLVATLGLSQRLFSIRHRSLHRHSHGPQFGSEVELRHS", "experiment": "Inhibition of ACE (unknown origin)-mediated omniMMP degradation up to 10 uM", "outline": "as §2"}, "[10]": {"target": "T4, Endothelin-converting enzyme 1 (Homo sapiens) (UniProt P42892)", "T4 sequence (whole entry)": "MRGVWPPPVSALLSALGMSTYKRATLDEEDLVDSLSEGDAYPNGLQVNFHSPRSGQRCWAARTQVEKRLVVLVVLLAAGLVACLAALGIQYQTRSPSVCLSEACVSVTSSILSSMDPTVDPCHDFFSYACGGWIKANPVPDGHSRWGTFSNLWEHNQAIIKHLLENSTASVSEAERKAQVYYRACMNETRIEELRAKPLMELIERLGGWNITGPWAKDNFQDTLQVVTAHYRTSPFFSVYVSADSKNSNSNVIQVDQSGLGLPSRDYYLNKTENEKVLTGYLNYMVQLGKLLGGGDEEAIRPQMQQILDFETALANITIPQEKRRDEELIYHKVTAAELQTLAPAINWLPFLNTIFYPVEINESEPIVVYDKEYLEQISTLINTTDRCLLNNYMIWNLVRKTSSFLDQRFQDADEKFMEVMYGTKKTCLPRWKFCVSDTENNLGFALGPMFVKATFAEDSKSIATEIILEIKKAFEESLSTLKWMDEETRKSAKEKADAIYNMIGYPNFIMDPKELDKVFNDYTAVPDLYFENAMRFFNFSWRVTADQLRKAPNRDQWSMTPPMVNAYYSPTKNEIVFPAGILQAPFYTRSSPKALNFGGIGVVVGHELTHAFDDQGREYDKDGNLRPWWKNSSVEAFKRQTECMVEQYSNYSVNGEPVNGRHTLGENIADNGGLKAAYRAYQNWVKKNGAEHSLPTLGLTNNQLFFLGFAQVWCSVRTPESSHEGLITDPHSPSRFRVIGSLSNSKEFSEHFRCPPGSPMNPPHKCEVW", "experiment": "Inhibition of ECE1 (unknown origin)-mediated omniMMP degradation up to 10 uM", "outline": "as §2"}},
  "note": "pIC50, pKi: −log10 of the molar value. Activity calls are given as the source filed them. No cut-off for these calls is given here.",
  "data": [
    {"smiles": "N=C(N)NCCCC[C@H](NC(=O)[C@H](Cc1ccc2ccccc2c1)[C@H](O)C(=O)NO)C(N)=O", "values": [
      {"measurement": "pKi", "setting": "Insulin-degrading enzyme [1]", "value": "< 4.48"}
    ]},
    {"smiles": "N=C(N)NCCC[C@@H](NC(=O)[C@@H](Cc1c[nH]c2ccccc12)NC(=O)[C@H](N)CCC(=O)O)C(=O)N[C@H](Cc1ccc2ccccc2c1)C(=O)NO", "values": [
      {"measurement": "Ratio Ki(app)", "setting": "Insulin-degrading enzyme [2]", "value": "> 60"}
    ]},
    {"smiles": "NC(=O)[C@H](CCC(=O)O)NC(=O)[C@H](Cc1c[nH]c2ccccc12)NC(=O)[C@H](CCCN=C(N)N)NC(=O)[C@H](Cc1ccc2ccccc2c1)[C@H](O)C(=O)NO", "values": [
      {"measurement": "pKi", "setting": "Insulin-degrading enzyme [3]", "value": 6.56},
      {"measurement": "pKi", "setting": "Insulin-degrading enzyme [1]", "value": 7.59},
      {"measurement": "pIC50", "setting": "Matrilysin", "value": 5.94},
      {"measurement": "pKi", "setting": "Insulin-degrading enzyme [4]", "value": 7.15}
    ]},
    {"smiles": "N=C(N)NCCC[C@H](NC(=O)[C@H](CC(=O)NO)Cc1ccc2ccccc2c1)C(=O)N[C@@H](Cc1c[nH]c2ccccc12)C(=O)N[C@@H](CCC(=O)O)C(N)=O", "values": [
      {"measurement": "pKi", "setting": "Insulin-degrading enzyme [1]", "value": 7.13}
    ]},
    {"smiles": "CC(=O)N[C@@H](CCC(=O)NCCNc1cccc2c(S(=O)(=O)O)cccc12)C(=O)N[C@H](Cc1ccc(O)cc1)C(=O)N(C(=O)c1ccccc1)[C@H](Cc1ccccc1)C(=O)N[C@H](Cc1ccc2ccccc2c1)C(=O)NO", "values": [
      {"measurement": "pKi", "setting": "Insulin-degrading enzyme [3]", "value": 6.39},
      {"measurement": "pKi", "setting": "Insulin-degrading enzyme [1]", "value": 7.36},
      {"measurement": "pKi", "setting": "Insulin-degrading enzyme [4]", "value": 8.85}
    ]},
    {"smiles": "CC(=O)N[C@@H](CCC(=O)O)C(=O)N[C@@H](Cc1c[nH]c2ccccc12)C(=O)N[C@@H](CCCN=C(N)N)C(=O)[C@H](CC(=O)NO)Cc1ccc2ccccc2c1", "values": [
      {"measurement": "pKi", "setting": "Insulin-degrading enzyme [1]", "value": 7.11}
    ]},
    {"smiles": "N=C(N)NCCCC[C@H](NC(=O)[C@H](CC(=O)NO)Cc1ccc2ccccc2c1)C(N)=O", "values": [
      {"measurement": "pKi", "setting": "Insulin-degrading enzyme [1]", "value": "< 4.48"}
    ]},
    {"smiles": "NC(=O)[C@H](CCCN=C(N)N)NC(=O)[C@H](Cc1ccc2ccccc2c1)[C@@H](O)C(=O)NO", "values": [
      {"measurement": "pKi", "setting": "Insulin-degrading enzyme [1]", "value": 5.15}
    ]},
    {"smiles": "N=C(N)NCCC[C@H](NC(=O)[C@@H](CC(=O)NO)Cc1ccc2ccccc2c1)C(=O)N[C@@H](Cc1c[nH]c2ccccc12)C(=O)N[C@@H](CCC(=O)O)C(N)=O", "values": [
      {"measurement": "pKi", "setting": "Insulin-degrading enzyme [3]", "value": 7.42},
      {"measurement": "pKi", "setting": "Insulin-degrading enzyme [1]", "value": 8.53},
      {"measurement": "inhibition", "setting": "[5]", "value": "Active"},
      {"measurement": "pKi", "setting": "Insulin-degrading enzyme [4]", "value": 7.66}
    ]},
    {"smiles": "C=CCOC(=O)[C@H](CCCN=C(N)N)NC(=O)[C@@H](CC(=O)NO)Cc1ccc2ccccc2c1", "values": [
      {"measurement": "pKi", "setting": "Insulin-degrading enzyme [3]", "value": 5.89},
      {"measurement": "pKi", "setting": "Insulin-degrading enzyme [1]", "value": 7.06},
      {"measurement": "pKi", "setting": "Insulin-degrading enzyme [4]", "value": 6.97}
    ]},
    {"smiles": "N=C(N)NCCCC[C@H](NC(=O)[C@@H](CC(=O)NO)Cc1ccc2ccccc2c1)C(N)=O", "values": [
      {"measurement": "pKi", "setting": "Insulin-degrading enzyme [1]", "value": "< 4.48"}
    ]},
    {"smiles": "CC[C@@H](C)[C@H]1NC(=O)[C@@H](Cc2ccccc2)NC(=O)[C@@H](Cc2cnc[nH]2)NC(=O)[C@@H](CC(=O)O)NC(=O)CC[C@H](C(=O)N[C@H](Cc2c[nH]c3ccccc23)C(=O)N[C@H](CCCN=C(N)N)C(=O)N[C@H](Cc2ccc3ccccc3c2)C(=O)NO)NC(=O)[C@@H](CCCN=C(N)N)NC1=O", "values": [
      {"measurement": "pKi", "setting": "Insulin-degrading enzyme [3]", "value": 6.77},
      {"measurement": "pKi", "setting": "Insulin-degrading enzyme [1]", "value": 7.64},
      {"measurement": "pKi", "setting": "Insulin-degrading enzyme [4]", "value": 6.61}
    ]},
    {"smiles": "NC(N)=NCCC[C@@H](NC(=O)[C@@H](Cc1c[nH]c2ccccc12)NC(=O)[C@H](N)CCC(=O)O)C(=O)N[C@H](Cc1ccc2ccccc2c1)C(=O)NO", "values": [
      {"measurement": "pKi", "setting": "Insulin-degrading enzyme [3]", "value": 5.49},
      {"measurement": "pKi", "setting": "Insulin-degrading enzyme [1]", "value": 7.30},
      {"measurement": "pKi", "setting": "Insulin-degrading enzyme [4]", "value": 6.64}
    ]},
    {"smiles": "NC(=O)[C@H](CCCN=C(N)N)NC(=O)[C@H](CC(=O)NO)Cc1ccc2ccccc2c1", "values": [
      {"measurement": "pKi", "setting": "Insulin-degrading enzyme [1]", "value": "< 4.48"}
    ]},
    {"smiles": "N=C(N)NCCC[C@@H](NC(=O)[C@@H](Cc1ccc(O)cc1)NC(=O)[C@H](N)CCC(=O)O)C(=O)N[C@H](Cc1ccc2ccccc2c1)C(=O)NO", "values": [
      {"measurement": "pKi", "setting": "Insulin-degrading enzyme [3]", "value": 6.08},
      {"measurement": "pKi", "setting": "Insulin-degrading enzyme [1]", "value": 7.07},
      {"measurement": "pKi", "setting": "Insulin-degrading enzyme [4]", "value": 6.44}
    ]},
    {"smiles": "NC(=O)[C@H](CCCN=C(N)N)NC(=O)[C@H](Cc1ccc2ccccc2c1)[C@H](O)C(=O)NO", "values": [
      {"measurement": "pKi", "setting": "Insulin-degrading enzyme [1]", "value": 5.11}
    ]},
    {"smiles": "NC(=O)[C@H](CCCN=C(N)N)NC(=O)[C@@H](CC(=O)NO)Cc1ccc2ccccc2c1", "values": [
      {"measurement": "pKi", "setting": "Insulin-degrading enzyme [1]", "value": 5.94}
    ]},
    {"smiles": "C=CCOC(=O)[C@H](CCCNC(=N)N)NC(=O)[C@H](CC(=O)NO)Cc1ccc2ccccc2c1", "values": [
      {"measurement": "pKi", "setting": "Insulin-degrading enzyme [1]", "value": 5.28}
    ]},
    {"smiles": "N=C(N)NCCC[C@H](NC(=O)[C@H](Cc1ccc2ccccc2c1)[C@@H](O)C(=O)NO)C(=O)N[C@@H](Cc1c[nH]c2ccccc12)C(=O)N[C@@H](CCC(=O)O)C(N)=O", "values": [
      {"measurement": "inhibition", "setting": "[6]", "value": "inactive"},
      {"measurement": "inhibition", "setting": "[7]", "value": "inactive"},
      {"measurement": "inhibition", "setting": "[8]", "value": "inactive"},
      {"measurement": "inhibition", "setting": "[9]", "value": "inactive"},
      {"measurement": "inhibition", "setting": "[10]", "value": "inactive"}
    ]},
    {"smiles": "NC(=O)[C@H](CCC(=O)O)NC(=O)[C@H](Cc1c[nH]c2ccccc12)NC(=O)[C@H](CCCN=C(N)N)NC(=O)[C@H](Cc1ccc2ccccc2c1)[C@@H](O)C(=O)NO", "values": [
      {"measurement": "pKi", "setting": "Insulin-degrading enzyme [3]", "value": 5.72},
      {"measurement": "pKi", "setting": "Insulin-degrading enzyme [1]", "value": 6.99},
      {"measurement": "pKi", "setting": "Insulin-degrading enzyme [4]", "value": 6.03}
    ]}
  ]
}
